The results in this text go back to ChEMBL document CHEMBL1667797, “Synthesis and anticoagulant activity of a new series of 1,4-dihydropyridine derivatives” (2011).

Holding throughout (format): functional
Assay [1] relates to Plasma. Briefly: Anticoagulant activity in human plasma assessed as activated partial […] time at 30 ug/ml. The method, boiled down:
(§1)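 Citrated plasma from healthy human donors (blood into 2.5% sodium citrate, spun 5400 rpm, 4 °C, 20 min, stored -70 °C). Plasma 90 µl plus 10 µl compound in water, 1 min at 37 °C. APTT reagent added, 5 min at 37 °C, then CaCl2 added. Clotting time read on a coagulometer. Saline control, heparin reference. Index = sample APTT/control APTT. Mean of five trials.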

For assay [2], the system named is Plasma. Briefly: Anticoagulant activity in human plasma assessed as prothrombin time index at 60 ug/ml relative to control. Summed up:
(§2)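 Citrated human donor plasma (2.5% sodium citrate, spun 5400 rpm at 4 °C for 20 min, kept at -70 °C). 90 µl plasma with 10 µl aqueous compound, incubated 10 min at 37 °C. Pre-incubated PT reagent (200 µl) added, clotting time recorded. Normal saline as control. PT index = sample PT/control PT. Mean of five trials.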

The test system of assay [3] is Plasma. Briefly: Anticoagulant activity in human plasma assessed as activated partial […] time index at 60 ug/ml relative to control. Summed up: as §1
Assay [4] deals with Plasma. Briefly: Anticoagulant activity in human plasma assessed as activated partial […] time index at 30 ug/ml relative to control. The method, boiled down: as §1
For assay [5], the system named is Plasma. Kind of assay: Anticoagulant activity in human plasma assessed as prothrombin time at 60 ug/ml. The method, boiled down:
as §2

In assay [6] the test system is Plasma. Kind of assay: Anticoagulant activity in human plasma assessed as prothrombin time index at 30 ug/ml relative to control. The method, boiled down: as §2
For assay [7], the system named is Plasma. Kind of assay: Anticoagulant activity in human plasma assessed as prothrombin time at 30 ug/ml. Summed up: as §2
The subject of assay [8] is Plasma. Briefly: Anticoagulant activity in human plasma assessed as activated partial […] time at 60 ug/ml. Summed up: as §1

`CC1=C(C(=O)NNC(N)=S)C(c2ccc(O)cc2)C(C(=O)NNC(N)=S)=C(C)N1`: the APTT is recorded as 400.8 s in the assay with Plasma [1] and 882.7 s with Plasma [8]. In addition, the Ratio in the assay with Plasma [2] was determined as 3.5; in the assay with Plasma [3], 24.25; in the assay on Plasma [4], 11; with Plasma [6], 2.3. Also, the PT in the assay on Plasma [5] is on record as 70.8 s; with Plasma [7], 45.6 s.
`CC1=C(C(=O)NNC(N)=S)C(c2ccco2)C(C(=O)NNC(N)=S)=C(C)N1`: the APTT with Plasma [1] was 720.35 s; with Plasma [8] it was more than 1000 s. Besides, the Ratio worked out at 21.22 in the assay on Plasma [2], 27.47 in the assay with Plasma [3], 19.78 in the assay on Plasma [4] and 12.14 in the assay on Plasma [6]. Also, the figures for the PT in the assay on Plasma [5] and in the assay with Plasma [7] were 420.21 s and 240.42 s, respectively.
For the compound `CC1=C(C(=O)NNC(N)=S)C(c2ccc(N(C)C)cc2)C(C(=O)NNC(N)=S)=C(C)N1`, the values for the APTT in the assay on Plasma [1] and in the assay on Plasma [8] were 221.8 s and 480 s, respectively. The Ratio with Plasma [2] worked out at 2.43; in the assay on Plasma [3] it was 13.18; in the assay with Plasma [4] it was 6.09; in the assay with Plasma [6], 1.09. Also, the PT in the assay with Plasma [5] is listed as 48.2 s; with Plasma [7] it was 21.6 s.
Turning to `CC1=C(C(=O)NNC(N)=S)C(c2ccc([N+](=O)[O-])cc2)C(C(=O)NNC(N)=S)=C(C)N1`, the results for the APTT in the assay with Plasma [1] and in the assay with Plasma [8] were 321.2 s and 721.8 s, respectively. In addition, the figures for the Ratio in the assay with Plasma [2], with Plasma [3] and in the assay on Plasma [4] were 2.66, 19.82 and 8.82, respectively. In addition, the PT is 52.8 s in the assay with Plasma [5] and 24.7 s in the assay with Plasma [7].
In the case of `COc1ccc(C2C(C(=O)NNC(N)=S)=C(C)NC(C)=C2C(=O)NNC(N)=S)cc1`, the APTT in the assay with Plasma [1] is recorded as 64.7 s; in the assay with Plasma [8], 120.2 s. Besides, the Ratio with Plasma [2] amounted to 4.71; in the assay on Plasma [3], 3.3; in the assay on Plasma [4] it was 1.85; in the assay with Plasma [6], 2.03. For the same compound, the PT was found to be 93.4 s in the assay on Plasma [5] and 45.7 s with Plasma [7].
`CC1=C(C(=O)NNC(N)=S)C(c2ccccc2)C(C(=O)NNC(N)=S)=C(C)N1`: the APTT with Plasma [1] is 87.5 s; in the assay with Plasma [8] it was 182.4 s. Further, the Ratio in the assay with Plasma [2] turned out to be 2.31; in the assay with Plasma [3], 5.01; in the assay with Plasma [4], 2.4; in the assay on Plasma [6] it was 0. Moreover, in the assay with Plasma [5], the PT is 45.8 s.
In the case of `CC1=C(C(=O)NNC(N)=S)C(c2ccc(Cl)cc2)C(C(=O)NNC(N)=S)=C(C)N1`, the APTT was determined as 90.7 s in the assay on Plasma [1] and 200.4 s with Plasma [8]. In addition, the Ratio in the assay on Plasma [2] was found to be 1.24; in the assay on Plasma [3] it was 5.5; in the assay on Plasma [4], 2.49; in the assay on Plasma [6] it was 0. Also, in the assay on Plasma [5], the PT is 33.8 s.
